We go through 18 molecules from ChEMBL document CHEMBL1153877, “Lowering of 5-nitroimidazole's mutagenicity: towards optimal antiparasitic pharmacophore” (Eur J Med Chem, 2009).

SMILES strings stand for the structures.

Data set [1] relates to Salmonella typhimurium. Nature of the data set: Induction of mutagenicity in Salmonella Typhimurium YG1042 assessed as number of revertant per ug after 48 hrs. Type of data set: toxicity, organism-based. The following applies: salmonella enterica subsp. enterica serovar typhimurium. The gist of the method: (§1)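 YG1042, a TA100 derivative, grown overnight in Nutrient Broth No. 2 with ampicillin and kanamycin. Bacteria preincubated 60 min at 37 °C with shaking with compound in DMSO and 0.1 mL PBS (0.15 M, pH 7.4). Top agar containing histidine/biotin added, then plated on Vogel-Bonner agar. Revertants counted after 48 h. Four doses in triplicate plates; solvent control in quadruplicate. Mutagenic power given as revertants per amount of compound.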

Data set [2] concerns Salmonella typhimurium. In words: Induction of mutagenicity in Salmonella Typhimurium TA100 assessed as number of revertant per ug after 48 hrs. As to conditions: salmonella enterica subsp. enterica serovar typhimurium. Type of data set: toxicity, organism-based. The method, boiled down: (§2)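 TA100 grown overnight in Nutrient Broth No. 2 with ampicillin. Bacteria preincubated 60 min at 37 °C with shaking with compound in DMSO and 0.1 mL PBS (0.15 M, pH 7.4). Top agar containing histidine/biotin added, then plated on Vogel-Bonner agar. Revertants counted after 48 h. Four consecutive doses in triplicate plates; solvent control in quadruplicate. Mutagenic power given as revertants per amount of compound.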

For data set [3], the system named is THP-1. In words: Cytotoxicity against human THP1 cells after 72 hrs by propidium iodide-based flow cytometry. Format: cell-based. As to conditions: THP-1, 72 h. The gist of the method: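 THP1 monocytes kept in RPMI with 10% foetal calf serum, 25 mM HEPES, 25 mM NaHCO₃ and 1% L-glutamine/penicillin-streptomycin at 37 °C, 6% CO₂. Cells at 10⁵ cells/mL exposed for 72 h to various concentrations from DMSO stocks. Drug-free and 0.5% DMSO final controls run alongside. Living cells counted by propidium iodide flow cytometry.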

Data set [4] relates to Trichomonas vaginalis. In words: Antitrichomonas activity against Trichomonas vaginalis TVR87 after 48 hrs by trypan blue staining. Format: functional, organism-based. The following applies: TVR87, 48 h. The method, boiled down:
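T. vaginalis TVR87 trophozoites grown in TM 161 medium with 10% heat-inactivated horse serum, used one day after subculture in log phase. Assay at 5 × 10³ trophozoites/mL, triplicate cultures, incubated anaerobically at 37 °C for 48 h with a range of compound concentrations from DMSO stocks. DMSO 0.1% final served as negative control. Viable cells counted by trypan blue.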

Data set [5] has as its system Salmonella typhimurium. In words: Induction of mutagenicity in Salmonella Typhimurium TA100 assessed as number of revertant per nmol after 48 hrs. Format: toxicity, organism-based. The following applies: salmonella enterica subsp. enterica serovar typhimurium. The method, boiled down:
as §2

Data set [6] relates to Salmonella typhimurium. In words: Ratio of number of revertant per nmol of drug for Salmonella Typhimurium YG1042 to number of revertant per nmol of drug for Salmonella Typhimurium TA100. Format: toxicity, organism-based. As to conditions: salmonella enterica subsp. enterica serovar typhimurium.
Data set [7] concerns Salmonella typhimurium. Nature of the data set: Induction of mutagenicity in Salmonella Typhimurium YG1042 assessed as number of revertant per nmol after 48 hrs relative to metranidazole. Format: toxicity, organism-based. As to conditions: salmonella enterica subsp. enterica serovar typhimurium.
The subject of data set [8] is Salmonella typhimurium. Nature of the data set: Induction of mutagenicity in Salmonella Typhimurium YG1042 assessed as number of revertant per nmol after 48 hrs. Type of data set: toxicity, organism-based. The following applies: salmonella enterica subsp. enterica serovar typhimurium. The method, boiled down:
as §1

Data set [9] concerns Salmonella typhimurium. In words: Induction of mutagenicity in Salmonella Typhimurium TA100 assessed as number of revertant per nmol after 48 hrs relative to metranidazole. The following applies: salmonella enterica subsp. enterica serovar typhimurium. Format: toxicity, organism-based.
Data set [10] is described as follows: Specificity index, ratio of IC50 for human THP1 cells to IC50 for Trichomonas vaginalis TVR87. More on the design: species or system THP-1. The gist of the method: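 Specificity index = IC50 against THP1 cells (72 h, propidium iodide flow cytometry) divided by IC50 against T. vaginalis (48 h, trypan blue).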

The term IC50 denotes the concentration needed to halve the response being measured. A lower IC50 goes with inhibition by little substance. Turning to `Cc1nc(CS(=O)(=O)c2ccc(Cl)cc2)c([N+](=O)[O-])n1C`, the Activity in data set [1] is given as 25.21; in data set [2] it was 7.15; in data set [5] it was 2.36; in data set [7] it was 0.1; in data set [8], 8.31; in data set [9], 0.28. The IC50 in data set [3] stood at 68 µM; in [4] it was 0.918 µM. In addition, the Ratio in data set [6] is given as 3.5. The “Ratio IC50” value in [10] turned out to be 74.

In the case of `Cc1nc(CS(=O)(=O)c2ccccc2)c([N+](=O)[O-])n1CCO`, the Activity stood at 8.36 in data set [1]; 1.72 in data set [2]; 0.56 in data set [5]; 0.03 in [7]; 2.72 in data set [8]; 0.07 in [9]. Further, the values for the half-inhibitory concentration (IC50) in data set [3] and in [4] were above 768 µM and 1.54 µM, respectively. The Ratio in [6] is on record as 4.9. Besides, the “Ratio IC50” value in data set [10] is above 500.

With `Cc1ncc([N+](=O)[O-])n1CCO` [METRONIDAZOLE], the IC50 in data set [3] was above 1460 µM; in data set [4], 2.75 µM.

For `Cn1cncc1[N+](=O)[O-]`, the Activity in [1] was 1551.06; in [2], 121.79; in data set [5], 15.48; in [7], 2.34; in data set [8] it was 197.14; in data set [9] it was 1.85. Moreover, the IC50 in [3] was above 1970 µM; in [4], 0.629 µM. Besides, in [6], the Ratio turned out to be 12.7. Besides, the “Ratio IC50” value in data set [10] is given as above 3125.

Regarding `Cc1nc(CS(=O)(=O)c2ccc(Br)cc2)c([N+](=O)[O-])n1CC(C)O` (stereo not given), the Activity in data set [1] stood at 3.08; in [2], 3.36; in data set [5] it was 1.41; in [7], 0.02; in data set [8], 1.29; in data set [9] it was 0.17. For the same molecule, the IC50 was 126 µM in [3] and 0.418 µM in data set [4]. Further, in data set [6], the Ratio was 0.9. Besides, the “Ratio IC50” value in data set [10] was determined as 301.

Consider `Cn1cnc(CS(=O)(=O)c2ccc(Cl)cc2)c1[N+](=O)[O-]`, for which the Activity in [1] worked out at 167.38; in [2], 139.44; in data set [5], 44.03; in [7] it was 0.63; in data set [8], 52.85; in data set [9] it was 5.27. For the same molecule, the results for the IC50 in [3] and in data set [4] were 174 µM and 0.158 µM, respectively. For the same molecule, in data set [6], the Ratio was determined as 1.2. Moreover, the “Ratio IC50” value in [10] is 1101.

As to `Cc1nc(CS(=O)(=O)c2ccc(F)cc2)c([N+](=O)[O-])n1CCO`, the Activity in [1] is reported as 10.09; in data set [2], 1.91; in [5], 0.66; in data set [7], 0.04; in [8], 3.46; in data set [9], 0.08. The values for the IC50 in data set [3] and in data set [4] were above 728 µM and 1.75 µM, respectively. For the same molecule, the Ratio in [6] is reported as 5.3. In data set [10], the “Ratio IC50” value is above 416.

Turning to `Cc1ccc(S(=O)(=O)Cc2nc(C)n(CCO)c2[N+](=O)[O-])cc1`, the Activity in data set [1] worked out at 6.14; in [2] it was 4.62; in data set [5], 1.57; in data set [7], 0.02; in data set [8], 2.08; in [9] it was 0.19. Also, the IC50 in [3] worked out at 59 µM; in data set [4], 0.067 µM. In addition, the Ratio in data set [6] is reported as 1.3. Besides, the “Ratio IC50” value in data set [10] stood at 880.

Consider `Cn1cnc(CS(=O)(=O)c2ccc(Br)cc2)c1[N+](=O)[O-]`, for which the Activity is reported as 164.42 in data set [1]; 41.41 in data set [2]; 14.92 in [5]; 0.7 in data set [7]; 59.22 in data set [8]; 1.78 in [9]. The results for the IC50 in [3] and in [4] were above 694 µM and 0.394 µM, respectively. Besides, the Ratio in data set [6] came out at 4. The “Ratio IC50” value in [10] is above 1761.

As for `Cc1nc(CS(=O)(=O)c2ccccc2)c([N+](=O)[O-])n1C`, the Activity in [1] is 74.18; in [2], 27.91; in [5], 8.24; in data set [7], 0.26; in data set [8], 21.91; in [9], 0.99. Moreover, the IC50 in [3] was above 846 µM; in [4], 0.24 µM. For the same molecule, in [6], the Ratio is listed as 2.7. Also, the “Ratio IC50” value in data set [10] was above 3525.

As to `Cc1nc(CS(=O)(=O)c2ccc(Cl)cc2)c([N+](=O)[O-])n1CC(C)O` (stereo not given), the Activity in [1] turned out to be 3.72; in data set [2] it was 2.18; in data set [5], 0.81; in data set [7], 0.02; in data set [8], 1.39; in [9], 0.1. Moreover, the IC50 in data set [3] is above 668 µM; in data set [4], 0.732 µM. Also, the Ratio in data set [6] is 1.7. Further, the “Ratio IC50” value in data set [10] was above 912.

For `Cc1ccc(S(=O)(=O)Cc2nc(C)n(C)c2[N+](=O)[O-])cc1`, the Activity came to 54.97 in data set [1]; 15.03 in data set [2]; 4.65 in data set [5]; 0.2 in data set [7]; 17 in data set [8]; 0.56 in data set [9]. In addition, the figures for the IC50 in data set [3] and in data set [4] were 242 µM and 0.355 µM, respectively. The Ratio in [6] was determined as 3.7. The “Ratio IC50” value in data set [10] stood at 684.

Take `Cc1ccc(S(=O)(=O)Cc2nc(C)n(CC(C)O)c2[N+](=O)[O-])cc1` (stereo not given): the Activity in data set [1] came to 6.76; in data set [2] it was 2.07; in [5], 0.73; in [7] it was 0.03; in data set [8], 2.39; in data set [9], 0.09. The IC50 in data set [3] was above 707 µM; in data set [4], 0.124 µM. Also, the Ratio in data set [6] is 3.3. The “Ratio IC50” value in [10] is above 5701.

As for `Cc1nc(CS(=O)(=O)c2ccc(Br)cc2)c([N+](=O)[O-])n1CCO`, the Activity in data set [1] is 9.123; in data set [2] it was 2.73; in [5] it was 1.1; in data set [7] it was 0.04; in data set [8], 3.73; in data set [9], 0.13. The IC50 in data set [3] was 124 µM; in data set [4] it was 1.64 µM. In data set [6], the Ratio is 3.4. Also, the “Ratio IC50” value in data set [10] was found to be 75.

Consider `Cc1nc(CS(=O)(=O)c2ccccc2)c([N+](=O)[O-])n1CC(C)O` (stereo not given), for which the Activity in data set [1] was determined as 10.76; in data set [2], 2.58; in data set [5], 0.88; in data set [7] it was 0.04; in [8], 3.65; in data set [9], 0.1. The IC50 in [3] is 418 µM; in [4] it was 0.615 µM. Moreover, in [6], the Ratio came out at 4.2. The “Ratio IC50” value in [10] is on record as 679.

With `Cc1nc(CS(=O)(=O)c2ccc(F)cc2)c([N+](=O)[O-])n1C`, the Activity came out at 24.26 in data set [1]; 4.72 in data set [2]; 1.48 in data set [5]; 0.09 in [7]; 7.6 in data set [8]; 0.18 in data set [9]. In addition, the IC50 in [3] is above 797 µM; in data set [4], 2.55 µM. Besides, the Ratio in data set [6] came to 5.1. Further, in [10], the “Ratio IC50” value is given as above 312.

Regarding `Cc1ccc(S(=O)(=O)Cc2ncn(C)c2[N+](=O)[O-])cc1`, the Activity came out at 185.37 in data set [1]; 69.71 in [2]; 20.59 in data set [5]; 0.65 in data set [7]; 54.74 in [8]; 2.46 in data set [9]. Besides, the IC50 in [3] is above 846 µM; in data set [4], 0.155 µM. The Ratio in [6] was found to be 2.7. Further, in [10], the “Ratio IC50” value is listed as above 5458.

For `Cc1nc(CS(=O)(=O)c2ccc(F)cc2)c([N+](=O)[O-])n1CC(C)O` (stereo not given), the IC50 in [3] is above 699 µM; in data set [4], 2.38 µM. Further, in data set [10], the “Ratio IC50” value is above 293.
